Experimental data from ChEMBL document CHEMBL1687766, “In vitro activity of the new multivalent glycopeptide-cephalosporin antibiotic TD-1792 against vancomycin-nonsusceptible Staphylococcus isolates” (Antimicrob Agents Chemother, 2010).
≈ marks a conversion by molar mass, not a printed value.

Columns and labels:
[1] = Plasma protein binding in human; assay type: ADME, cell-free; details: read-out: PPB (converted)
[2] = Half life of healthy human; assay type: ADME, organism-based; details: in vivo
Serum = test: Drug level in serum of healthy human; assay type: ADME, cell-free
Staphylococcus aureus [3] = test: Antimicrobial activity against vancomycin-intermediate Staphylococcus aureus isolate MU50 assessed as bacterial count at 4 times MIC after 24 hrs by colony counting method; assay type: functional
Summary of the method: (§1)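 24-h time-kill run in triplicate in supplemented Mueller-Hinton broth (12.5 μg/ml Mg, 25 μg/ml Ca), adjusted to 1.1–1.3 mM Ca for daptomycin. […] Samples were taken at 0, 1, 4, 8 and 24 h and counted on BHI agar after 24 h at 35°C. Value is log10 CFU/ml change from baseline at 24 h.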

Staphylococcus aureus [4] = test: Antimicrobial activity against vancomycin-intermediate Staphylococcus aureus isolate MU50 assessed as bacterial count at 8 times MIC after 24 hrs by colony counting method; assay type: functional; summary of the method: as §1
Staphylococcus aureus [5] = test: Antimicrobial activity against vancomycin-intermediate Staphylococcus aureus isolate MU50 assessed as bacterial count at 16 times MIC after 24 hrs by colony counting method; assay type: functional
Summary of the method: (§2)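 Time-kill in triplicate. Mid-exponential culture (OD600 ~0.3) diluted in supplemented Mueller-Hinton broth to 5 × 10^6 CFU/ml. Daptomycin was run at physiologic calcium, 1.1 to 1.3 mM. […] Samples at 0, 1, 4, 8 and 24 h were diluted in cold saline or vacuum filtered, then spiral-plated on BHI agar for 24 h at 35°C. Value is the log10 CFU/ml change from baseline at 24 h.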

Staphylococcus aureus [6] = test: Antimicrobial activity against vancomycin-intermediate Staphylococcus aureus isolate MU50 assessed as bacterial count at 32 times MIC after 24 hrs by colony counting method; assay type: functional; summary of the method: as §1
Staphylococcus aureus [7] = test: Antimicrobial activity against vancomycin-intermediate Staphylococcus aureus isolate NJ992 assessed as bacterial count at 4 times MIC after 24 hrs by colony counting method; assay type: functional; summary of the method: as §1
Staphylococcus aureus [8] = test: Antimicrobial activity against vancomycin-intermediate Staphylococcus aureus isolate NJ992 assessed as bacterial count at 8 times MIC after 24 hrs by colony counting method; assay type: functional; summary of the method: as §1
Staphylococcus aureus [9] = test: Antimicrobial activity against vancomycin-intermediate Staphylococcus aureus isolate NJ992 assessed as bacterial count at 16 times MIC after 24 hrs by colony counting method; assay type: functional; summary of the method: as §1
Staphylococcus aureus [10] = test: Antimicrobial activity against vancomycin-intermediate Staphylococcus aureus isolate NJ992 assessed as bacterial count at 32 times MIC after 24 hrs by colony counting method; assay type: functional; summary of the method: as §1
Staphylococcus aureus [11] = test: Antimicrobial activity against vancomycin-resistant Staphylococcus aureus isolate MI assessed as bacterial count at 4 times MIC after 24 hrs by colony counting method; assay type: functional; summary of the method: as §2
Staphylococcus aureus [12] = test: Antimicrobial activity against vancomycin-resistant Staphylococcus aureus isolate MI assessed as bacterial count at 8 times MIC after 24 hrs by colony counting method; assay type: functional; summary of the method: as §2
Staphylococcus aureus [13] = test: Antimicrobial activity against vancomycin-resistant Staphylococcus aureus isolate MI assessed as bacterial count at 16 times MIC after 24 hrs by colony counting method; assay type: functional; summary of the method: as §2
Staphylococcus aureus [14] = test: Antimicrobial activity against vancomycin-resistant Staphylococcus aureus isolate MI assessed as bacterial count at 32 times MIC after 24 hrs by colony counting method; assay type: functional; summary of the method: as §2
Staphylococcus aureus [15] = test: Antimicrobial activity against vancomycin-resistant Staphylococcus aureus isolate PA assessed as bacterial count at 4 times MIC after 24 hrs by colony counting method; assay type: functional; summary of the method: as §2
Staphylococcus aureus [16] = test: Antimicrobial activity against vancomycin-resistant Staphylococcus aureus isolate PA assessed as bacterial count at 8 times MIC after 24 hrs by colony counting method; assay type: functional; summary of the method: as §2
Staphylococcus aureus [17] = test: Antimicrobial activity against vancomycin-resistant Staphylococcus aureus isolate PA assessed as bacterial count at 16 times MIC after 24 hrs by colony counting method; assay type: functional; summary of the method: as §2
Staphylococcus aureus [18] = test: Antimicrobial activity against vancomycin-resistant Staphylococcus aureus isolate PA assessed as bacterial count at 32 times MIC after 24 hrs by colony counting method; assay type: functional; summary of the method: as §2
Staphylococcus aureus [19] = test: Antimicrobial activity against vancomycin-resistant Staphylococcus aureus isolate NY after 24 hrs by microdilution method; assay type: functional
Summary of the method: (§3)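 Broth microdilution per CLSI, inoculum 5 × 10^5 CFU/ml, Mueller-Hinton broth with 12.5 μg/ml magnesium and 25 μg/ml calcium (SMHB). Daptomycin was instead tested in SMHB at physiologic calcium (final 1.1 to 1.3 mM). Incubation 24 h at 35°C; MIC read; run in duplicate. MBC from 5-μl samples of clear wells plated on BHI agar, 24 h at 35°C.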

Staphylococcus aureus [20] = test: Antimicrobial activity against vancomycin-intermediate Staphylococcus aureus isolate NJ992 after 24 hrs by microdilution method; assay type: functional; details: isolate NJ992, 24 h; summary of the method: as §3
Staphylococcus aureus [21] = test: Antimicrobial activity against vancomycin-resistant Staphylococcus aureus isolate PA after 24 hrs by microdilution method; assay type: functional; summary of the method: as §3
Staphylococcus aureus [22] = test: Antimicrobial activity against vancomycin-resistant Staphylococcus aureus isolate MI after 24 hrs by microdilution method; assay type: functional; summary of the method: as §3
Staphylococcus aureus [23] = test: Antimicrobial activity against vancomycin-intermediate Staphylococcus aureus after 24 hrs by microdilution method; assay type: functional; summary of the method: as §3
[24] = tested on: Staphylococcus haemolyticus; test: Antimicrobial activity against vancomycin-intermediate Staphylococcus haemolyticus after 24 hrs by microdilution method; assay type: functional
Summary of the method: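 CLSI broth microdilution in supplemented Mueller-Hinton broth (12.5 μg/ml Mg, 25 μg/ml Ca), with Ca adjusted to 1.1–1.3 mM for daptomycin. Inoculum was 5 × 10^5 CFU/ml, incubated 24 h at 35°C, done in duplicate. For MBC, clear wells were plated on BHI agar and read after 24 h at 35°C.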

Staphylococcus aureus [25] = test: Antimicrobial activity against vancomycin-heteroresistant Staphylococcus aureus after 24 hrs by microdilution method; assay type: functional; summary of the method: as §3
Staphylococcus aureus [26] = test: Antimicrobial activity against vancomycin-intermediate Staphylococcus aureus isolate MU50 after 24 hrs by microdilution method; assay type: functional; details: isolate MU50, 24 h; summary of the method: as §3
Staphylococcus aureus [27] = test: Antimicrobial activity against methicillin-resistant Staphylococcus aureus infected in patient with complicated skin and skin structure infections assessed as cure rate; assay type: functional
[28] = Staphylococcus haemolyticus, 24 h

SMILES	log10CFU/ml (Staphylococcus aureus [3])	log10CFU/ml (Staphylococcus aureus [4])	log10CFU/ml (Staphylococcus aureus [5])	log10CFU/ml (Staphylococcus aureus [6])	log10CFU/ml (Staphylococcus aureus [7])	log10CFU/ml (Staphylococcus aureus [8])	log10CFU/ml (Staphylococcus aureus [9])	log10CFU/ml (Staphylococcus aureus [10])	MBC (Staphylococcus aureus [19])	MIC (Staphylococcus aureus [19])	MBC (Staphylococcus aureus [20])	MIC (Staphylococcus aureus [20])	MBC (Staphylococcus aureus [21])	MBC (Staphylococcus aureus [22])	MIC (Staphylococcus aureus [22])	MBC50 (Staphylococcus aureus [23])	MBC90 (Staphylococcus aureus [23])	MBC (Staphylococcus aureus [23]; Staphylococcus aureus, 24 h)	MIC50 (Staphylococcus aureus [23]; Staphylococcus aureus, 24 h)	MIC90 (Staphylococcus aureus [23]; Staphylococcus aureus, 24 h)	also measured
CN[C@H](CC(C)C)C(=O)N[C@H]1C(=O)N[C@@H](CC(N)=O)C(=O)N[C@H]2C(=O)N[C@H]3C(=O)N[C@H](C(=O)N[C@H](C(=O)NCCCO/N=C(\C(=O)N[C@@H]4C(=O)N5C(C(=O)[O-])=C(C[n+]6ccccc6)CS[C@H]45)c4nc(N)sc4Cl)c4cc(O)cc(O)c4-c4cc3ccc4O)[C@H](O)c3ccc(c(Cl)c3)Oc3cc2cc(c3O[C@@H]2O[C@H](CO)[C@@H](O)[C@H](O)[C@H]2O[C@H]2C[C@](C)(N)[C@H](O)[C@H](C)O2)Oc2ccc(cc2Cl)[C@H]1O																					fraction unbound [1]: 0.51; half-life [2]: 6.8 h; Drug uptake (Serum): 4.65 µg/mL
CC(=O)NC[C@H]1CN(c2ccc(N3CCOCC3)c(F)c2)C(=O)O1 [LINEZOLID]	3.19	3.26	4.25	4.8	2.13	3.66	3.98	4.89	0.5 µg/mL (≈ 1.48 µM)	0.25 µg/mL (≈ 0.741 µM)	2 µg/mL (≈ 5.93 µM)	1 µg/mL (≈ 2.96 µM)	4 µg/mL (≈ 11.9 µM)	16 µg/mL (≈ 47.4 µM)	1 µg/mL (≈ 2.96 µM)	8 µg/mL (≈ 23.7 µM)	32 µg/mL (≈ 94.9 µM)	1 µg/mL (≈ 2.96 µM)	2 µg/mL (≈ 5.93 µM)	2 µg/mL (≈ 5.93 µM)	log10CFU/ml (Staphylococcus aureus [11]): 1.31; log10CFU/ml (Staphylococcus aureus [12]): 1.55; log10CFU/ml (Staphylococcus aureus [13]): 3.64; log10CFU/ml (Staphylococcus aureus [14]): 4.52; log10CFU/ml (Staphylococcus aureus [15]): 3.24; log10CFU/ml (Staphylococcus aureus [16]): 4.2; log10CFU/ml (Staphylococcus aureus [17]): 4.24; log10CFU/ml (Staphylococcus aureus [18]): 4.95; MBC50 [24]: 8 µg/mL (≈ 23.7 µM); MBC90 [24]: 32 µg/mL (≈ 94.9 µM); MBC [24, 28]: 1 µg/mL (≈ 2.96 µM); MIC50 [24, 28]: 2 µg/mL (≈ 5.93 µM); MIC90 [24, 28]: 2 µg/mL (≈ 5.93 µM); MBC (Staphylococcus aureus [25]; Staphylococcus aureus, 24 h): 1 µg/mL (≈ 2.96 µM); MIC50 (Staphylococcus aureus [25]; Staphylococcus aureus, 24 h): 2 µg/mL (≈ 5.93 µM); MIC90 (Staphylococcus aureus [25]; Staphylococcus aureus, 24 h): 2 µg/mL (≈ 5.93 µM); MBC (Staphylococcus aureus [26]): 32 µg/mL (≈ 94.9 µM); MIC (Staphylococcus aureus [26]): 1 µg/mL (≈ 2.96 µM)
CN[C@H](CC(C)C)C(=O)N[C@H]1C(=O)N[C@@H](CC(N)=O)C(=O)N[C@H]2C(=O)N[C@H]3C(=O)N[C@H](C(=O)N[C@H](C(=O)O)c4cc(O)cc(O)c4-c4cc3ccc4O)[C@H](O)c3ccc(c(Cl)c3)Oc3cc2cc(c3O[C@@H]2O[C@H](CO)[C@@H](O)[C@H](O)[C@H]2O[C@H]2C[C@](C)(N)[C@H](O)[C@H](C)O2)Oc2ccc(cc2Cl)[C@H]1O [VANCOMYCIN]	2.71	3.32	4.48	4.41	2.88	4.3	4.58	4.79	128 µg/mL (≈ 88.3 µM)	64 µg/mL (≈ 44.2 µM)	8 µg/mL (≈ 5.52 µM)	8 µg/mL (≈ 5.52 µM)	64 µg/mL (≈ 44.2 µM)	> 2050 µg/mL	1020 µg/mL (≈ 707 µM)	4 µg/mL (≈ 2.76 µM)	8 µg/mL (≈ 5.52 µM)	4 µg/mL (≈ 2.76 µM)	4 µg/mL (≈ 2.76 µM)	8 µg/mL (≈ 5.52 µM)	Activity (Staphylococcus aureus [27]): 91.9%; MIC (Staphylococcus aureus [21]): 32 µg/mL (≈ 22.1 µM); MIC (Staphylococcus aureus [23]; Staphylococcus aureus, 24 h): 4 µg/mL (≈ 2.76 µM); MBC50 [24]: 4 µg/mL (≈ 2.76 µM); MBC90 [24]: 8 µg/mL (≈ 5.52 µM); MBC [24, 28]: 4 µg/mL (≈ 2.76 µM); MIC [24, 28]: 4 µg/mL (≈ 2.76 µM); MIC50 [24, 28]: 4 µg/mL (≈ 2.76 µM); MIC90 [24, 28]: 8 µg/mL (≈ 5.52 µM); MBC50 (Staphylococcus aureus [25]): 4 µg/mL (≈ 2.76 µM); MBC90 (Staphylococcus aureus [25]): 8 µg/mL (≈ 5.52 µM); MBC (Staphylococcus aureus [25]; Staphylococcus aureus, 24 h): 4 µg/mL (≈ 2.76 µM); MIC (Staphylococcus aureus [25]; Staphylococcus aureus, 24 h): 4 µg/mL (≈ 2.76 µM); MIC50 (Staphylococcus aureus [25]; Staphylococcus aureus, 24 h): 4 µg/mL (≈ 2.76 µM); MIC90 (Staphylococcus aureus [25]; Staphylococcus aureus, 24 h): 8 µg/mL (≈ 5.52 µM); MBC (Staphylococcus aureus [26]): 4 µg/mL (≈ 2.76 µM)
